From ChEMBL document CHEMBL3769331, “Discovery of a new selective inhibitor of A Disintegrin And Metalloprotease 10 (ADAM-10) able to reduce the shedding of NKG2D ligands in Hodgkin's lymphoma cell models” (Eur J Med Chem, 2016)

target: Matrix metalloproteinase-14 (Homo sapiens, UniProt P50281); assay: Inhibition of recombinant human MMP-14 using Mca-Lys-Pro-Leu-Gly-Leu-Dap(Dnp)-Ala-Arg-NH2 as substrate after 3 hrs by fluorometric assay; conditions: not given
Procedure, shortened: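 MMP-14 catalytic domain, final 1.0 nM, preincubated with inhibitor for 3 h at 25 °C in Tris 50 mM pH 7.5, NaCl 150 mM, CaCl2 10 mM, Brij-35 0.05%, DMSO 1%. Substrate final 2 µM. Fluorescence (ex 325/em 400 nm) read every 15 s for 20 min. Duplicates; IC50 from the vi/vo equation.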

Row | IC50 | Structure (SMILES)
1 | 100 µM | Cc1cc(C#N)ccc1N1CCN(S(=O)(=O)N2CSC[C@@H]2C(=O)NO)CC1

target: T1, Disintegrin and metalloproteinase domain-containing protein 10 (Homo sapiens, UniProt O14672); assay: Inhibition of recombinant human ADAM-10 using Mca-Lys-Pro-Leu-Gly-Leu-Dap(Dnp)-Ala-Arg-NH2 as substrate after 1 hr by fluorometric assay; conditions: not given
T1 sequence (O14672 whole entry): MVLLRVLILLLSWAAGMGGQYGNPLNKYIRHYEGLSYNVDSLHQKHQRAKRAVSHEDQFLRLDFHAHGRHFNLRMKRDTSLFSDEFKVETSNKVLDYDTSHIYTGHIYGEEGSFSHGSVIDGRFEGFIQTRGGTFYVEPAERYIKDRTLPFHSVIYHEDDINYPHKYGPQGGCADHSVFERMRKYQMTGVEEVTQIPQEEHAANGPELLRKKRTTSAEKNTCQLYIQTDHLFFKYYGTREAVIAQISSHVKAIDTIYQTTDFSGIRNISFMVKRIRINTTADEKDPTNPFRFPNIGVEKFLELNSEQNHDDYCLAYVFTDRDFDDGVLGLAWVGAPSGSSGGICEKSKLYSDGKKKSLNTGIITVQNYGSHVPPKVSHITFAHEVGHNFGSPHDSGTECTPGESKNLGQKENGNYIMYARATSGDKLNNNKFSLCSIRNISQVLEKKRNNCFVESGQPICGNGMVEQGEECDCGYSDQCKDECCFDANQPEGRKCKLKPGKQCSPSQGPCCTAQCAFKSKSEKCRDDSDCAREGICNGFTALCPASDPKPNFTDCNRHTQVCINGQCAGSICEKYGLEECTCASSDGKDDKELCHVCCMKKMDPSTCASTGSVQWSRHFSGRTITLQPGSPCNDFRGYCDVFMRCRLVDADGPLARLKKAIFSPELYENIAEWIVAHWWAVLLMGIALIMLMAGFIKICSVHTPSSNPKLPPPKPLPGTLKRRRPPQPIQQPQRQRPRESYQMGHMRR
Procedure, shortened: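 Recombinant human ADAM-10, final 20 nM, preincubated with inhibitor for 1 h at 37 °C in Tris 25 mM pH 9, ZnCl2 25 µM, Brij-35 0.005%. Substrate final 10 µM. Fluorescence (ex 325/em 400 nm) read every 15 s for 20 min. Duplicates; IC50 from vi/vo = 1/(1+[I]/IC50).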

Row | IC50 | Structure (SMILES)
2 | 0.04 µM | Cc1cc(C#N)ccc1N1CCN(S(=O)(=O)N2CSC[C@@H]2C(=O)NO)CC1

target: T2, Disintegrin and metalloproteinase domain-containing protein 17 (Homo sapiens, UniProt P78536); assay: Inhibition of recombinant human ADAM-17 using Mca-Lys-Pro-Leu-Gly-Leu-Dap(Dnp)-Ala-Arg-NH2 as substrate after 30 mins by fluorometric assay; conditions: not given
T2 sequence (P78536 whole entry, the tested form may be a part): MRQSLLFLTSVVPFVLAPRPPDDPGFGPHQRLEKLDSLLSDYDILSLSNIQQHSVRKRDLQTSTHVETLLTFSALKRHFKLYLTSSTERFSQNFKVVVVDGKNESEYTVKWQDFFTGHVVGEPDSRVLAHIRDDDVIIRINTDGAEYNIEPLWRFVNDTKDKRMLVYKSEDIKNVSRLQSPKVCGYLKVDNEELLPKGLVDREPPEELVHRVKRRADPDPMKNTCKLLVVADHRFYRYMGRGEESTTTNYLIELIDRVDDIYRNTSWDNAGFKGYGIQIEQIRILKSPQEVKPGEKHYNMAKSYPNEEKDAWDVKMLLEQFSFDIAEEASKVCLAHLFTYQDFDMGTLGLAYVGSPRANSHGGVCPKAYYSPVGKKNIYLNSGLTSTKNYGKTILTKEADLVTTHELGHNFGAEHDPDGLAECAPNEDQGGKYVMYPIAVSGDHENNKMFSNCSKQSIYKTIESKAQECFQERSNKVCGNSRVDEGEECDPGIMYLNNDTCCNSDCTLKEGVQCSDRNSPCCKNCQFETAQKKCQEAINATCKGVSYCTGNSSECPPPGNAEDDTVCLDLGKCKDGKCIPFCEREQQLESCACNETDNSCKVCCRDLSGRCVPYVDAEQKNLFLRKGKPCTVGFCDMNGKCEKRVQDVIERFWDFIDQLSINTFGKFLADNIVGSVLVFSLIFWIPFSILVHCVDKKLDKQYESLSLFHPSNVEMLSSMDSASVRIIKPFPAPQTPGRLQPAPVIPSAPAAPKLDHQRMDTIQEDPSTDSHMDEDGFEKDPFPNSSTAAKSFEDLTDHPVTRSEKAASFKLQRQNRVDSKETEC
Procedure, shortened: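 Recombinant human ADAM-17, final 5 nM, preincubated with inhibitor for 30 min at 37 °C in Tris 25 mM pH 9, ZnCl2 25 µM, Brij-35 0.005%. Substrate final 2 µM. Fluorescence (ex 325/em 400 nm) read every 15 s for 20 min. Duplicates; IC50 from vi/vo = 1/(1+[I]/IC50).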

Row | IC50 | Structure (SMILES)
3 | 1.5 µM | Cc1cc(C#N)ccc1N1CCN(S(=O)(=O)N2CSC[C@@H]2C(=O)NO)CC1

target: Matrix metalloproteinase-9 (Homo sapiens, UniProt P14780); assay: Inhibition of recombinant human MMP-9 using Mca-Lys-Pro-Leu-Gly-Leu-Dap(Dnp)-Ala-Arg-NH2 as substrate after 3 hrs by fluorometric assay; conditions: not given
Sequence (P14780 whole entry): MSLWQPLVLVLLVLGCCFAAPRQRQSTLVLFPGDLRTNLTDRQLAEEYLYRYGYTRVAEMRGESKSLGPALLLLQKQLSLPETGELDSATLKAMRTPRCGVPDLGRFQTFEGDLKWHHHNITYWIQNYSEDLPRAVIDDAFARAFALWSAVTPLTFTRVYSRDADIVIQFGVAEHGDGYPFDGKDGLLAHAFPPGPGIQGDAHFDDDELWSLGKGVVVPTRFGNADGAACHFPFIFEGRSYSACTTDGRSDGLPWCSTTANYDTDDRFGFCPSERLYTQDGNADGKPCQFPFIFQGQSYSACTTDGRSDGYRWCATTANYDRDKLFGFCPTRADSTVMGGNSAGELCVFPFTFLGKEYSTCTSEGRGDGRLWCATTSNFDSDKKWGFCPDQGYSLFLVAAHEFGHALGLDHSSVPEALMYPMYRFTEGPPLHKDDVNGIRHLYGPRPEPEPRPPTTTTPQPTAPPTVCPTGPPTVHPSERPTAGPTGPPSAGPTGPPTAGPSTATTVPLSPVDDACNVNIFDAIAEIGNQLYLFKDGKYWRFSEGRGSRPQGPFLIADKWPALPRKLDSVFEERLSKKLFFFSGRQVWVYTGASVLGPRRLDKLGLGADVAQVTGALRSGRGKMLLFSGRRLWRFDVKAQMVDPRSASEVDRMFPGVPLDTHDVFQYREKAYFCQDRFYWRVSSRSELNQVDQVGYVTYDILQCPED
Procedure, shortened: (§1)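 Pro-MMPs were activated with APMA: MMP-1 2 mM for 2 h, MMP-2 2 mM for 1 h, MMP-9 1 mM for 1 h, all at 37 °C. Final enzyme: MMP-1 2.0 nM, MMP-2 0.56 nM, MMP-9 1.3 nM. Enzyme was preincubated with inhibitor for 3 h at 25 °C in Tris 50 mM pH 7.5, NaCl 150 mM, CaCl2 10 mM, Brij-35 0.05%, DMSO 1%. Substrate final 2 µM. Fluorescence (ex 325/em 400 nm) read every 15 s for 20 min. Duplicates; IC50 from vi/vo = 1/(1+[I]/IC50).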

Row | IC50 | Structure (SMILES)
4 | 24 µM | Cc1cc(C#N)ccc1N1CCN(S(=O)(=O)N2CSC[C@@H]2C(=O)NO)CC1

target: 72 kDa type IV collagenase (Homo sapiens, UniProt P08253); assay: Inhibition of recombinant human MMP-2 using Mca-Lys-Pro-Leu-Gly-Leu-Dap(Dnp)-Ala-Arg-NH2 as substrate after 3 hrs by fluorometric assay; conditions: not given; procedure, shortened: as §1
Sequence (P08253 whole entry): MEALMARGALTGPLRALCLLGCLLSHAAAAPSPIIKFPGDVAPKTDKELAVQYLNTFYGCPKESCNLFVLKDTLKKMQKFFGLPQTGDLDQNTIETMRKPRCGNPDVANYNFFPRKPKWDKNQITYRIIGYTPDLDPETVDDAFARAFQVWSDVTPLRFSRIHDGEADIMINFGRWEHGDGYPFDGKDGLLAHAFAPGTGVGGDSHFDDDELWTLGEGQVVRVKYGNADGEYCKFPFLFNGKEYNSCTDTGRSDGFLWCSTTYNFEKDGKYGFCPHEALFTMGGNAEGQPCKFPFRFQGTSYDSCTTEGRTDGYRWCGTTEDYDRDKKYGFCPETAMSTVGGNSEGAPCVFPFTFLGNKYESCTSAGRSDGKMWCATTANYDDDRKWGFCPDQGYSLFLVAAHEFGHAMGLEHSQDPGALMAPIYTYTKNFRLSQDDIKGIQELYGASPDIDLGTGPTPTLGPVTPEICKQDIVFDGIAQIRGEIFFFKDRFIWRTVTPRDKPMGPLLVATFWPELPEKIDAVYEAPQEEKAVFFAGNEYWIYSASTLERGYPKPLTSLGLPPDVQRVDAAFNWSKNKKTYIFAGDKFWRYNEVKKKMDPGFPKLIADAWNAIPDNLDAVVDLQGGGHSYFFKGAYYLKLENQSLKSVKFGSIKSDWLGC

Row | IC50 | Structure (SMILES)
5 | 5.4 µM | Cc1cc(C#N)ccc1N1CCN(S(=O)(=O)N2CSC[C@@H]2C(=O)NO)CC1

target: T3, Interstitial collagenase (Homo sapiens, UniProt P03956); assay: Inhibition of human MMP-1 using Mca-Lys-Pro-Leu-Gly-Leu-Dap(Dnp)-Ala-Arg-NH2 as substrate after 3 hrs by fluorometric assay; conditions: not given; procedure, shortened: as §1
T3 sequence (P03956 whole entry): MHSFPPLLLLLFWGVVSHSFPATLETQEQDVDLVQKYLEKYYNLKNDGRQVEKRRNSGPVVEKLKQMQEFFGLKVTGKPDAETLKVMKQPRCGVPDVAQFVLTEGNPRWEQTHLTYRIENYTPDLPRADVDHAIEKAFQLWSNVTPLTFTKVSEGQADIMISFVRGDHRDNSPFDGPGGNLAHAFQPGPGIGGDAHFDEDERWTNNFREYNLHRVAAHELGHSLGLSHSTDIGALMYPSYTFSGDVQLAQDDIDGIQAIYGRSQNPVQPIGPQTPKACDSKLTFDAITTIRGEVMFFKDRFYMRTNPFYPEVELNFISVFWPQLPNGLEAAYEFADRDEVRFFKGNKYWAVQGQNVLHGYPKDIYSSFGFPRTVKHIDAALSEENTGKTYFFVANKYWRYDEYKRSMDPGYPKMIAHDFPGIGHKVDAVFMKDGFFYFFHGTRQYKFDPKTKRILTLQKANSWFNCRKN

Row | IC50 | Structure (SMILES)
6 | 346 µM | Cc1cc(C#N)ccc1N1CCN(S(=O)(=O)N2CSC[C@@H]2C(=O)NO)CC1

tested on: not listed separately; assay: Cytotoxicity against human KM-H2 cells assessed as cell viability at 10 uM after 72 to 96 hrs by JC-1 staining-based fluorescence assay; conditions: read-out: Activity
Procedure, shortened: (§2)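 HL cell lines from DSMZ exposed to inhibitor at 10 µM for 72 and 96 h. Viability read as mitochondrial potential by staining with the dual-emission fluorescent probe JC-1.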

Row | Structure (SMILES) | viability at 10 µM
7 | O=C(NCCC[C@@H](NS(=O)(=O)c1ccc(OCc2cc(Br)cc(Br)c2)cc1)C(=O)NO)OCc1ccccc1 | > 96%
8 | Cc1cc(C#N)ccc1N1CCN(S(=O)(=O)N2CSC[C@@H]2C(=O)NO)CC1 | > 96%

tested on: not listed separately; assay: Cytotoxicity against human L428 cells assessed as cell viability at 10 uM after 72 to 96 hrs by JC-1 staining-based fluorescence assay; design: species or system L-428; conditions: read-out: Activity; procedure, shortened: as §2

Row | Structure (SMILES) | viability at 10 µM
9 | O=C(NCCC[C@@H](NS(=O)(=O)c1ccc(OCc2cc(Br)cc(Br)c2)cc1)C(=O)NO)OCc1ccccc1 | > 96%
10 | Cc1cc(C#N)ccc1N1CCN(S(=O)(=O)N2CSC[C@@H]2C(=O)NO)CC1 | > 96%

tested on: not listed separately; assay: Cytotoxicity against human L540 cells assessed as cell viability at 10 uM after 72 to 96 hrs by JC-1 staining-based fluorescence assay; design: species or system L-540; conditions: read-out: Activity; procedure, shortened: as §2

Row | Structure (SMILES) | viability at 10 µM
11 | O=C(NCCC[C@@H](NS(=O)(=O)c1ccc(OCc2cc(Br)cc(Br)c2)cc1)C(=O)NO)OCc1ccccc1 | > 96%
12 | Cc1cc(C#N)ccc1N1CCN(S(=O)(=O)N2CSC[C@@H]2C(=O)NO)CC1 | > 96%

target: T1, Disintegrin and metalloproteinase domain-containing protein 10; assay: Inhibition of ADAM-10 in human KM-H2 cells assessed as reduction in pervanadate-induced soluble ULBP3 shedding after 24 hrs by ELISA; format: cell-based; conditions: not given
Procedure, shortened: (§3)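 Supernatants collected before and after 24 h inhibitor exposure, 10 to 0.1 µM. 100 µM sodium orthovanadate was activated to pervanadate with 100 µM H2O2 and added for 40 min before harvest. Soluble ULBP3 or ALCAM measured by ELISA.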

Row | IC50 | Structure (SMILES)
13 | 15 µM | O=C(NCCC[C@@H](NS(=O)(=O)c1ccc(OCc2cc(Br)cc(Br)c2)cc1)C(=O)NO)OCc1ccccc1
14 | 7 µM | Cc1cc(C#N)ccc1N1CCN(S(=O)(=O)N2CSC[C@@H]2C(=O)NO)CC1

target: T1, Disintegrin and metalloproteinase domain-containing protein 10; assay: Inhibition of ADAM-10 in human KM-H2 cells assessed as reduction in pervanadate-induced soluble MICB shedding after 24 hrs by ELISA; format: cell-based; conditions: not given
Procedure, shortened: (§4)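 Supernatants taken from HL cultures before and after 24 h inhibitor exposure, 10 to 0.1 µM. 100 µM sodium orthovanadate was activated to pervanadate with 100 µM H2O2 and added for 40 min before harvest. Soluble MIC-B measured by ELISA against a MIC-B/Fc chimera standard curve. The DMSO+pervanadate supernatant was set as 100% shedding. Triplicate wells, 3 independent experiments.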

Row | IC50 | Structure (SMILES)
15 | 15 µM | O=C(NCCC[C@@H](NS(=O)(=O)c1ccc(OCc2cc(Br)cc(Br)c2)cc1)C(=O)NO)OCc1ccccc1
16 | 5 µM | Cc1cc(C#N)ccc1N1CCN(S(=O)(=O)N2CSC[C@@H]2C(=O)NO)CC1

target: T2, Disintegrin and metalloproteinase domain-containing protein 17; assay: Inhibition of ADAM-17 in human KM-H2 cells assessed as reduction in pervanadate-induced soluble ALCAM shedding after 24 hrs by ELISA; format: cell-based; conditions: not given; procedure, shortened: as §3

Row | IC50 | Structure (SMILES)
17 | 0.5 µM | O=C(NCCC[C@@H](NS(=O)(=O)c1ccc(OCc2cc(Br)cc(Br)c2)cc1)C(=O)NO)OCc1ccccc1
18 | 10 µM | Cc1cc(C#N)ccc1N1CCN(S(=O)(=O)N2CSC[C@@H]2C(=O)NO)CC1

target: T1, Disintegrin and metalloproteinase domain-containing protein 10; assay: Inhibition of ADAM-10 in human L428 cells assessed as reduction in pervanadate-induced soluble ULBP3 shedding after 24 hrs by ELISA; format: cell-based, L-428; conditions: not given; procedure, shortened: as §3

Row | IC50 | Structure (SMILES)
19 | 10 µM | O=C(NCCC[C@@H](NS(=O)(=O)c1ccc(OCc2cc(Br)cc(Br)c2)cc1)C(=O)NO)OCc1ccccc1
20 | 5 µM | Cc1cc(C#N)ccc1N1CCN(S(=O)(=O)N2CSC[C@@H]2C(=O)NO)CC1

target: T1, Disintegrin and metalloproteinase domain-containing protein 10; assay: Inhibition of ADAM-10 in human L428 cells assessed as reduction in pervanadate-induced soluble MICB shedding after 24 hrs by ELISA; format: cell-based, L-428; conditions: not given; procedure, shortened: as §4

Row | IC50 | Structure (SMILES)
21 | 15 µM | O=C(NCCC[C@@H](NS(=O)(=O)c1ccc(OCc2cc(Br)cc(Br)c2)cc1)C(=O)NO)OCc1ccccc1
22 | 5 µM | Cc1cc(C#N)ccc1N1CCN(S(=O)(=O)N2CSC[C@@H]2C(=O)NO)CC1

target: T2, Disintegrin and metalloproteinase domain-containing protein 17; assay: Inhibition of ADAM-17 in human L428 cells assessed as reduction in pervanadate-induced soluble ALCAM shedding after 24 hrs by ELISA; format: cell-based, L-428; conditions: not given; procedure, shortened: as §3

Row | IC50 | Structure (SMILES)
23 | 0.1 µM | O=C(NCCC[C@@H](NS(=O)(=O)c1ccc(OCc2cc(Br)cc(Br)c2)cc1)C(=O)NO)OCc1ccccc1
24 | 12 µM | Cc1cc(C#N)ccc1N1CCN(S(=O)(=O)N2CSC[C@@H]2C(=O)NO)CC1

target: T1, Disintegrin and metalloproteinase domain-containing protein 10; assay: Inhibition of ADAM-10 in human L540 cells assessed as reduction in pervanadate-induced soluble ULBP3 shedding after 24 hrs by ELISA; format: cell-based, L-540; conditions: not given; procedure, shortened: as §3

Row | IC50 | Structure (SMILES)
25 | 12 µM | O=C(NCCC[C@@H](NS(=O)(=O)c1ccc(OCc2cc(Br)cc(Br)c2)cc1)C(=O)NO)OCc1ccccc1
26 | 7 µM | Cc1cc(C#N)ccc1N1CCN(S(=O)(=O)N2CSC[C@@H]2C(=O)NO)CC1

target: T1, Disintegrin and metalloproteinase domain-containing protein 10; assay: Inhibition of ADAM-10 in human L540 cells assessed as reduction in pervanadate-induced soluble MICB shedding after 24 hrs by ELISA; format: cell-based, L-540; conditions: not given; procedure, shortened: as §4

Row | IC50 | Structure (SMILES)
27 | 15 µM | O=C(NCCC[C@@H](NS(=O)(=O)c1ccc(OCc2cc(Br)cc(Br)c2)cc1)C(=O)NO)OCc1ccccc1
28 | 7 µM | Cc1cc(C#N)ccc1N1CCN(S(=O)(=O)N2CSC[C@@H]2C(=O)NO)CC1
